Experimental data reported in article PMC2705627 (Journal of immunology (Baltimore, Md. : 1950), 2008).
“Also recorded” adds a separate entry of the source. Residues, ends and D or L forms follow the SMILES beside them. *: point of attachment. For = O=C*

What was measured:
mFPR1 [1] = molecular target: T1, mFPR1 (Mus musculus, UniProt P33766); assay: Ca2+ mobilization in mFPR1-RBL cells; format: cell-based
T1 sequence (P33766 1-364): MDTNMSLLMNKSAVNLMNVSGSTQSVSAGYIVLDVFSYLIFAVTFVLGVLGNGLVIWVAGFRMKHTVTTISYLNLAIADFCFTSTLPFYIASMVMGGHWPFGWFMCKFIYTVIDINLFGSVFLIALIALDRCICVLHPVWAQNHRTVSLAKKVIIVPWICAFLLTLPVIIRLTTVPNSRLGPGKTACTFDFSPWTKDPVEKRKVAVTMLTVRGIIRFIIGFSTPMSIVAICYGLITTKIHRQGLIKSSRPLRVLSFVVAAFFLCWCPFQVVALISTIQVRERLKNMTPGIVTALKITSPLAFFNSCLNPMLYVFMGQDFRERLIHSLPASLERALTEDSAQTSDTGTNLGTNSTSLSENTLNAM

mfpr1^-/- neutrophils [2] = assay: Superoxide production, mfpr1-/- neutrophils; format: cell-based, mouse (mfpr1^-/-)
Procedure, shortened: (§1)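 Bone-marrow neutrophils from age- and gender-matched mfpr1-/- and WT C57BL/6 mice (8–10 wk), 5 × 10^6 cells/ml in HBSS with 0.5% BSA. Preincubated 5 min at 37°C with isoluminol, 40 U/ml HRP and 5 μM cytochalasin B. Chemiluminescence: 5 min basal, then every minute for 15 min after agonist. SOD controls; 200 ng/ml PMA time course. Peptide responses as area under curve over first 10 min; two experiments in triplicate.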

WT neutrophils = assay: Superoxide production, WT neutrophils; format: cell-based, mouse (C57BL/6)
Procedure, shortened: as §1

FPRL1 = settings: b40: fMIVIL ref 22; b3: fMLF ref 16; cited from earlier work
neutrophils from dog = settings: cited from earlier work
human neutrophils = settings: cited from earlier work
[3] = test system: human formyl peptide receptor (FPR) 1; settings: cited from earlier work
[4] = test system: mock-transfected RBL cells; assay: ERK1/2 phosphorylation in mock-transfected RBL cells; format: cell-based, rat; settings: at the concentrations tested (10 nM, 1 μM)
Procedure, shortened: (§2)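 Stably transfected or mock-transfected RBL-2H3 cells cultured 24 h, serum-starved 4 h, then stimulated over various time intervals. Stopped on ice in SDS-PAGE loading buffer, sonicated and boiled. Western blot with anti-phospho-ERK1/2 (1/1000), loading checked with anti-ERK1/2 (1/1000), HRP anti-rabbit secondary (1/3000). Two independent experiments.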

mouse neutrophils [5] = assay: Superoxide production, mouse bone marrow neutrophils; format: cell-based
Procedure, shortened: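 Isoluminol-enhanced chemiluminescence on mouse bone-marrow neutrophils at 5 × 10^6 cells/ml in HBSS with 0.5% BSA, preincubated 5 min at 37°C with isoluminol, 40 U/ml HRP and 5 μM cytochalasin B. Basal reading 5 min, then agonist at graded concentrations, read each minute for 15 min; SOD controls run in parallel. Cumulative superoxide taken as area under curve over first 5 min; two experiments in duplicate.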

neutrophils from pig = settings: cited from earlier work
mouse neutrophils [6] = settings: mice; cited from earlier work
mFPR1 [7] = molecular target: T1, mFPR1; settings: cited from earlier work
mouse neutrophils [8] = assay: Ca2+ mobilization, mouse bone marrow neutrophils; format: cell-based
mFPR1 [9] = molecular target: T1, mFPR1; assay: ERK1/2 phosphorylation in mFPR1-RBL cells; format: cell-based; settings: Western blot
Procedure, shortened: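 RBL-2H3 cells stably expressing mFPR1 (G418-selected; DMEM, 20% FBS, 250 μg/ml G418), with untransfected RBL cells as control. Cultured 24 h, serum-starved 4 h, then stimulated at graded concentrations for various times. Lysed in ice-cold SDS loading buffer, sonicated, boiled. Western blot for phospho-ERK1/2, with total ERK1/2 as loading control. Two independent experiments.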

mouse neutrophils [10] = settings: cited from earlier work
mFPR2 [11] = settings: vs mFPR1; cited from earlier work
mfpr1^-/- neutrophils [12] = assay: Degranulation; format: cell-based, mouse (mfpr1^-/-); settings: KO
Procedure, shortened: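 Bone marrow neutrophils from 8-10 wk mfpr1-/- mice (C57BL/6 background) and matched WT mice. Cells preincubated with 10 μM cytochalasin B in HBSS, 20 mM HEPES pH 7.4, 0.1% BSA, 15 min on ice then 15 min at 37°C. Stimulated 10 min at 37°C, then chilled. Supernatant reacted with 4-methylumbelliferyl β-D-glucuronide (pH 4.0), 15 min at 37°C. Fluorescence read at 365/460 nm. Release expressed as % of total from Triton X-100 lysate.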

[13] = test system: neutrophils from mfpr1-deficient mice; settings: ex vivo; cited from earlier work
mouse neutrophils [14] = assay: Degranulation; format: cell-based, mouse (C57BL/6)
Procedure, shortened: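 WT C57BL/6 and mfpr1-/- bone-marrow neutrophils preincubated with 10 μM cytochalasin B in HBSS, 20 mM HEPES (pH 7.4), 0.1% BSA: 15 min on ice, then 15 min at 37°C. Stimulated 10 min at 37°C, chilled and spun. Supernatant mixed 1:1 with 10 mM 4-methylumbelliferyl β-D-glucuronide (pH 4.0, 0.1% Triton X-100) 15 min at 37°C. Glycine/EDTA stop (pH 10.4); fluorescence 365/460 nm, as % of lysate total.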

mFPR1 [15] = molecular target: T1, mFPR1; settings: cited from earlier work; remark: listed apart in the source
mFPR2 [16] = assay: ERK1/2 phosphorylation in mFPR2-RBL cells; format: cell-based, mouse; settings: at the concentrations tested; data not shown
Procedure, shortened: as §2

neutrophils from cat = settings: cited from earlier work
mouse neutrophils [17] = assay: Ex vivo chemotaxis; format: cell-based; settings: CD1 mice, Transwell, 30 min, 37°C
Procedure, shortened: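 Bone marrow neutrophils from CD1 mice, purified on a Nycoprep/72% Percoll gradient after RBC lysis. Cells at 5 × 10^6 cells/ml in HBSS/0.5% BSA, prewarmed 20 min at 37°C. Agonist placed in BSA-precoated lower wells under 3 μm pore inserts, cells added on top. After 30 min at 37°C, cells in the bottom chamber were counted. Counts with ligand in both chambers were subtracted to remove chemokinesis.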

neutrophils from cow = settings: cited from earlier work

Molecule: CC[C@H](C)[C@H](NC(=O)[C@H](CCSC)NC=O)C(=O)N[C@@H](Cc1ccccc1)C(=O)N[C@@H](CC(C)C)C(=O)O [fMIFL, N-formyl-Met-Ile-Phe-Leu] (For-MIFL-OH)
- EC50 (mFPR1 [1]): 10 nM

Molecule: CC[C@H](C)[C@H](NC(=O)[C@H](CCSC)NC=O)C(=O)N[C@H](C(=O)N[C@H](C(=O)N[C@@H](CC(C)C)C(=O)O)[C@@H](C)CC)C(C)C [fMIVIL, N-formyl-Met-Ile-Val-Ile-Leu] (For-MIVIL-OH)
- EC50 (mFPR1 [1]): 10 nM

Molecule: CCCCCCCCCCCCCC(=O)O[C@@H]1[C@@H](C)[C@@]2(O)[C@@H](C=C(CO)C[C@]3(O)C(=O)C(C)=C[C@@H]23)[C@@H]2C(C)(C)[C@]12OC(C)=O [phorbol ester, phorbol myristate ester]
- superoxide production on phorbol ester stimulation, mfpr1-/- neutrophils (mfpr1^-/- neutrophils [2]; 200 ng/ml phorbol myristate ester, KO compared with WT): responded similarly
- superoxide production on phorbol ester stimulation, WT neutrophils (WT neutrophils; 200 ng/ml phorbol myristate ester, WT compared with KO): responded similarly

Molecule: N-formyl-Met-Leu-Phe [fMLF]
- affinity/response at FPRL1 (FPRL1): low affinities; also recorded: low-affinity receptor for fMLF
- response of dog neutrophils (neutrophils from dog): do not respond
- ERK1/2 phosphorylation in human neutrophils (human neutrophils): rapid phosphorylation of the MAPKs ERK1/2
- concentration inducing bactericidal functions in human neutrophils (human neutrophils; human neutrophils): nanomolar concentrations
- agonist activity at human FPR1 [3]: potent agonist
- ERK1/2 phosphorylation in mock-transfected RBL cells [4]: none of the peptides was able to induce detectable phosphorylation
- superoxide production at 5 μM relative to fMIVIL and fMIFL (mouse neutrophils [5]; 5 μM): about one-half
- threshold concentration for superoxide generation (mouse neutrophils [5]; isoluminol chemiluminescence, 37°C): above 1 μM
- response of pig neutrophils (neutrophils from pig): do not respond
- fMLF concentration required for degranulation and superoxide production (mouse neutrophils [6]): 5 to 10 µM
- agonist concentration required for calcium mobilization (mFPR1 [7]): ≥ 100 nM
- Ca2+ mobilization at 10 nM (mouse neutrophils [8]; 10 nM, FLIPR dye): but not fMLF
- lowest concentration with evident Ca2+ mobilization (mouse neutrophils [8]; not evident below 100 nM): ≥ 100 nM
- ERK1/2 phosphorylation at 10 nM (mFPR1 [9]; 10 nM): but not at 10 nM
- ERK1/2 phosphorylation at 1 μM (mFPR1 [9]; 1 μM): could induce ERK1/2 phosphorylation
- concentration inducing Ca2+ flux (mFPR1 [1]; mFPR1-RBL): above 1 μM
- potency loss on mouse neutrophils vs human neutrophils (mouse neutrophils [10]; less potent for mouse than for human neutrophils): 100 -fold
- concentration required for mouse neutrophil activation (mouse neutrophils [10]; mouse neutrophils, ref 17 (ref 17, 20)): requiring micromolar concentrations for cell activation; also recorded: requires micromolar concentrations; also recorded: micromolar concentration range
- response of mFPR2 to fMLF (mFPR2 [11]): responds even more weakly
- β-glucuronidase release at 100 nM, mfpr1-/- neutrophils (mfpr1^-/- neutrophils [12]; 100 nM): none of the three peptides was able to induce β-glucuronidase release
- β-glucuronidase release above 1 μM, mfpr1-/- neutrophils (mfpr1^-/- neutrophils [12]; peptide concentrations above 1 μM): only a small amount of enzyme was released
- superoxide production, mfpr1-/- neutrophils (mfpr1^-/- neutrophils [2]; mfpr1^-/-): very little superoxide was generated
- responsiveness of mfpr1-deficient neutrophils to fMLF [13]: decreased responsiveness
- β-glucuronidase release, percent of cell-associated enzyme (mouse neutrophils [14]; 10 μM (maximal concentration used), WT neutrophils): 5%
- β-glucuronidase release relative to maximal release by fMIVIL and fMIFL (mouse neutrophils [14]; 10 μM fMLF): about one-half
- lowest concentration with significant β-glucuronidase release (mouse neutrophils [14]; WT neutrophils, not significant below 1 μM): ≥ 1 µM
- ERK1/2 phosphorylation at 50 nM (mFPR1 [15]): but not fMLF
- ERK1/2 phosphorylation in mFPR2-RBL cells (mFPR2 [16]): none of the peptides was able to induce detectable phosphorylation
- response of cat neutrophils (neutrophils from cat): do not respond
- neutrophil migration at 100 nM (mouse neutrophils [17]): did not stimulate significant neutrophil migration
- response of cow neutrophils (neutrophils from cow): do not respond
- superoxide production, WT neutrophils (WT neutrophils; C57BL/6 WT): less potent

Molecule: Superoxide dismutase
- effect on detection of superoxide (mouse neutrophils [5]; SOD, 250 units, added 10 min before stimulation with 1 μM peptide): effectively inhibited the detection of superoxide
